# From PMC9176367 (Journal of medicinal chemistry, 2022)
# Columns and labels:
# MRGPRX1 [1] = conditions: NIH MLPCN; cited from earlier work
# human MRGPRX1 [2] = molecular target: T1, human MRGPRX1 (Homo sapiens, UniProt Q96LB2); assay type: cell-based; conditions: MRGPRX1 PAM potency
# Procedure, shortened: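 Stable human MRGPRX1 HEK293 cells seeded at 25,000/well and grown 2 days. Loaded with 2 μM Fluo-4 AM plus 1% Trypan Red in HBSS for 50 min at 37°C, then 10 min at room temperature. Serial HBSS dilutions of test compound added with EC20 BAM8–22; FLIPR read for 2 min as max–min fluorescence. […] Mean ± SEM, ≥3 experiments in quadruplicate.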
# [3] = Metabolite identification in human liver microsomes; assay type: in vitro ADME; conditions: 60 min
# human MRGPRX1 [4] = molecular target: T1, human MRGPRX1; test: MRGPRX1 intrinsic agonist activity in the absence of BAM8–22; assay type: cell-based; conditions: at concentrations up to 100 μM in the absence of BAM8–22
# Procedure, shortened: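 Same stable human MRGPRX1 HEK293 FLIPR format: 25,000 cells/well for 2 days, then 2 μM Fluo-4 AM with 1% Trypan Red in HBSS for 50 min at 37°C and 10 min at room temperature. Serially diluted test compound added in HBSS alone, with HBSS as negative control and BAM8–22 as positive control. Max–min fluorescence recorded over 2 min.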
# [5] = In vivo pharmacokinetics in mice after oral administration; conditions: for Kp: male, CD-1, mouse, po, 100 mg/kg, Tissue-to-plasma ratio (by AUC)
# Procedure, shortened: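 Male CD1 mice (25–30 g, n=3) dosed by oral gavage at 100 mg/kg in 5% dimethylacetamide/10% Cremophor EL/10% Tween80/25% PEG400/50% water. Killed at 0.25–6 h; cardiac blood taken to plasma, spinal cord and brain flash-frozen. Acetonitrile extraction with losartan internal standard, then LC/MS/MS. Calibration 0.01–10 nmol/mL in naïve matrix, 1/x-weighted linear regression.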
# MRGPRX2 = molecular target: T2, MRGPRX2 (Homo sapiens, UniProt Q96LB1); assay type: cell-based
# T2 sequence (Q96LB1 1-330): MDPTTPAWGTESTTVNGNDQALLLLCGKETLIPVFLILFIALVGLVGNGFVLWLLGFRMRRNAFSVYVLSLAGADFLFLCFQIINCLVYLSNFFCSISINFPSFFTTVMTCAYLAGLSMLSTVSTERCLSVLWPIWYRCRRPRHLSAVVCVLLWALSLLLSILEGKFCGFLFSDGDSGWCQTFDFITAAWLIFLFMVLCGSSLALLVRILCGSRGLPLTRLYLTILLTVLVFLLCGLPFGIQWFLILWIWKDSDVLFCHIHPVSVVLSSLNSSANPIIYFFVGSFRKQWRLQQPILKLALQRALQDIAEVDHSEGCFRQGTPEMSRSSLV
# [6] = test system: panel of 44 selected targets (Eurofins Cerep SafetyScreen 44); test: Off-target panel of 44 selected targets; conditions: at 10 μM
# hERG channel = hERG channel (Homo sapiens, UniProt Q12809); test: hERG channel in Eurofins Cerep SafetyScreen 44; conditions: at 10 μM
# humanized MRGPRX1 mice [7] = assay type: in vivo; conditions: 100 mg/kg oral, 0–1 hour post-drug
# naïve MRGPRX1 mice [8] = test: Open field test in naïve MRGPRX1 mice; assay type: in vivo; conditions: 100 mg/kg, po, compared to pre-drug
# naïve MRGPRX1 mice [9] = test: Rotarod test in naïve MRGPRX1 mice; assay type: in vivo; conditions: 100 mg/kg, po, vs vehicle-treated group and pre-treatment values
# humanized MRGPRX1 mice [10] = test: Sciatic nerve chronic constriction injury; assay type: in vivo; conditions: 100 mg/kg, po
# Procedure, shortened: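 Humanized MRGPRX1 mice of both sexes (2–3 months, 20–30 g) under 2% isoflurane; left sciatic nerve loosely ligated with three sutures proximal to the branching point. Test compound given at 100 mg/kg po, vehicle as control. Hargreaves heat paw withdrawal latency measured before and after dosing on days 12 and 26 post-CCI (n=4–5/group). Two-way mixed-model ANOVA with Bonferroni; mean + SD.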
# MRGPRX1 [11] = conditions: cited from earlier work
# [12] = spinal cord, 100 mg/kg po (table)
# T1 sequence (Q96LB2 whole entry): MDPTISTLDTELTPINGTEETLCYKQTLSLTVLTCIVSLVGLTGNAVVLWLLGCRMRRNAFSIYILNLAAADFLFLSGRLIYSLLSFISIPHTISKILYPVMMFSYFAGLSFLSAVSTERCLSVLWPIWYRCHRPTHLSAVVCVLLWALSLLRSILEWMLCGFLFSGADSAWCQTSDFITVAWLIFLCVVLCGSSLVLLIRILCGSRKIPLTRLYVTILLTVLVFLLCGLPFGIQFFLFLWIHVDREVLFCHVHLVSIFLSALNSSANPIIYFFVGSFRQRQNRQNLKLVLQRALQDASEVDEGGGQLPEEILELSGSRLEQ
# hERG channel, sequence (Q12809 whole entry): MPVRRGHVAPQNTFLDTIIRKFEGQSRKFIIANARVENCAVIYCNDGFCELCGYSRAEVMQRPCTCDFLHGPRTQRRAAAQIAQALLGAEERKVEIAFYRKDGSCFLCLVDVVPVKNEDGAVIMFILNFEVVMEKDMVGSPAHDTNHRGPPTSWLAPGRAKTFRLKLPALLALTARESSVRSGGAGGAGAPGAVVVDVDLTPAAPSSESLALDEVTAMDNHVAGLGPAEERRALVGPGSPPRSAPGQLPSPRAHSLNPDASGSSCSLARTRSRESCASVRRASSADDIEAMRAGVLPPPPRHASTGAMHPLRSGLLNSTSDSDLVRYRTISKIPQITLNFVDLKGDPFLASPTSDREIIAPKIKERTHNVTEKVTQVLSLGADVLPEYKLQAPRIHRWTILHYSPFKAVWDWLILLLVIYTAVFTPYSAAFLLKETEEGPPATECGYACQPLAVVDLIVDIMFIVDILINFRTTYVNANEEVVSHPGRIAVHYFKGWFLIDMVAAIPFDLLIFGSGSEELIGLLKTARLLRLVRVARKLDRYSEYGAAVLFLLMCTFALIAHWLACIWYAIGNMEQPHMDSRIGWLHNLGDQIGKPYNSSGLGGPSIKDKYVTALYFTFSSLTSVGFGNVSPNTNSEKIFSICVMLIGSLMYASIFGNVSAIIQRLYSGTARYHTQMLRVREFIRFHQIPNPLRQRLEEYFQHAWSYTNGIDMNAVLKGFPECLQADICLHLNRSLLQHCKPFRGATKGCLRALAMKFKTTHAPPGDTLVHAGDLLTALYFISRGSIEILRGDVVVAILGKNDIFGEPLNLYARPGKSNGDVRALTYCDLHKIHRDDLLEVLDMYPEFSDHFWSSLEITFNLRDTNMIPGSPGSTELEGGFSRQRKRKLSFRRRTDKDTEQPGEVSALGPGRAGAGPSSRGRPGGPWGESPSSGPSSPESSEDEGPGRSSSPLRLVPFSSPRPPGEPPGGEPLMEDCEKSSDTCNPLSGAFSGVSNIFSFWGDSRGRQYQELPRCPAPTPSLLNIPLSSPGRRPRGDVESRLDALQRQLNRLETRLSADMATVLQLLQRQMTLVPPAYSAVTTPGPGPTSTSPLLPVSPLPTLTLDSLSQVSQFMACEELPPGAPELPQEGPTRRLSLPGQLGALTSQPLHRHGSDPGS
smiles,measurement,setting,value
"Cc1ccccc1Oc1ncnc2sccc12 [Compound 1b, 4-(o-Tolyloxy)thieno[2,3-d]pyrimidine]",allosteric MRGPRX1 activator activity,MRGPRX1 [1],active allosteric MRGPRX1 activator
"Cc1sc2ncnc(Oc3ccccc3)c2c1C [Compound 1c, 5,6-Dimethyl-4-phenoxythieno[2,3-d]pyrimidine]",fold loss in potency compared to 1b,human MRGPRX1 [2],4 fold
"Cc1sc2ncnc(Oc3ccccc3F)c2c1C [Compound 1f, 4-(2-Fluorophenoxy)-5,6-dimethylthieno[2,3-d]pyrimidine]",major metabolite identification,[3],insertion of an oxygen atom into the parent compound
"CC(C)(C)c1sc2ncnc(Oc3ccccc3OC(F)(F)F)c2c1-c1ccc(Cl)c(Cl)c1 [Compound 1t, 6-tert-butyl-5-(3,4-dichlorophenyl)-4-(2-(trifluoromethoxy)phenoxy)thieno[2,3-d]pyrimidine]",intrinsic agonist activity,human MRGPRX1 [4],no intrinsic agonist activity
same,Cmax in the spinal cord relative to the EC50 value,[5]; 100 mg/kg po,more than 40 fold
same,Cmax,"[5]; brain, 100 mg/kg po",0.82 ± 0.05 nmol·h/g
same,Kp,"[5]; brain/plasma, brain, 100 mg/kg po",0.022
same,Kp,"[5]; spinal cord/plasma, spinal cord, 100 mg/kg po",0.127
same,AUC0-last,[5]; [12],13.79 ± 0.14 nmol·h/g
same,Cmax,[5]; [12],4.60 ± 0.60 nmol·h/g
same,selectivity for MRGPRX1 over MRGPRX2,MRGPRX2,at least 50 fold
same,MRGPRX2 PAM activity,"MRGPRX2; at 5 μM, in presence of EC20 concentration of C48/80",no MRGPRX2 PAM activity
same,inhibition of 5 of the 44 targets,[6],50−64%
same,inhibition of hERG channel,hERG channel,more than 50%
same,itch side effects (spontaneous scratch bouts),humanized MRGPRX1 mice [7],lack of spontaneous scratch bouts
same,overt adverse effects,humanized MRGPRX1 mice [7]; compared to vehicle,no overt adverse effects
same,exploratory performance in the open field test,naïve MRGPRX1 mice [8],"neither compound 1t (100 mg/kg, po) nor vehicle significantly impaired exploratory performance"
same,performance on the rotarod test,naïve MRGPRX1 mice [9],no difference in performance on the rotarod test
same,ipsilateral paw withdrawal latency (PWL) to radiant heat,humanized MRGPRX1 mice [10]; 1 and 2 hours post-drug on day 12 post-injury,significantly increased ipsilateral PWLs from pre-drug level
same,ipsilateral paw withdrawal latency (PWL) to radiant heat,humanized MRGPRX1 mice [10]; 2 hours post-drug on day 26 post-injury,significantly increased ipsilateral PWLs from pre-drug level
same,contralateral hind paw PWL,humanized MRGPRX1 mice [10]; after drug treatment,no significant change of PWLs
"CCOc1ccccc1NC(=O)c1ccccc1NS(=O)(=O)C1CC1 [ML382, 2-[(Cyclopropylsulfonyl)amino]-N-(2-ethoxyphenyl)benzamide]",pain hypersensitivity after injury,MRGPRX1 [11]; intrathecal injection,inhibit pain hypersensitivity after injury
same,itch side effects,MRGPRX1 [11]; systemic administration,did not elicit itch side effects
